Rows were chosen to be rich in hits. Some 2.4% of all compounds tested hit in one or more screens of this group.
MC4R antagonist – human MC4R antagonism in cAMP assay. AID 540295. MC4R-expressing cells, MTII-stimulated cAMP, LANCE TR-FRET. inhibition, % at 6.5 µM. 360,000 compounds, 0.48% hits;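 active means inhibition above its plate's cutoff, the mean of tested wells on that plate plus 3 SD, cut at about 29% in these data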
Target sequence (P32245 whole entry, looked up): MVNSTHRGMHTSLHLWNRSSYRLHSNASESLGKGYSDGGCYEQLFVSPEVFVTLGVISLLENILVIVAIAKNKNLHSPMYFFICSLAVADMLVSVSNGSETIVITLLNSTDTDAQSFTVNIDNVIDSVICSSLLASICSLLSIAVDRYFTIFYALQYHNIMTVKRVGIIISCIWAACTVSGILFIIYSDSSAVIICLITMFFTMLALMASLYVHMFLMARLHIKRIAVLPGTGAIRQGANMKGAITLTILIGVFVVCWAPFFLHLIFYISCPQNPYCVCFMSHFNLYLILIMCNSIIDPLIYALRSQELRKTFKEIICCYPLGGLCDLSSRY
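Assay system: human MC4R-expressing U2OS cells; reagent: Melanotan II stimulation of cells; dosing: 6.5 µM single dose; timing: compound 30 min, challenge 1 h, detection 1 h; signal: TR-FRET cAMP assay; replicates: one well per compound, no replicates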
NTR1 ag – agonists of human neurotensin receptor NTR1. activation, % at 20 µM. P30989. NTR1-U2OS beta-arrestin-GFP spot imaging, agonist mode. 330,000 compounds, 0.17% hits. AID 493036;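 active means activation at or above 40% of the spot to cytoplasm intensity ratio, with at least 20 cells analyzed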
H9c2 TAG inh – triacylglycerol accumulation inhibition; H9c2 cells, Nile Red lipid (TAG) fluorescence; cells loaded with 200 µM oleic acid; inhibition, % at 12.5 µM; 230,000 compounds, 0.66% hits;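 active means pattern-corrected inhibition of lipid staining of at least 50% with the nuclear-stain viability signal not falling by more than 50%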
TbMetRS inhib – blocks T. brucei methionyl-tRNA synthetase activity; purified T. brucei MetRS, ATP depletion, Kinase-Glo luminescence; inhibition, % at 11.9 µM; 360,000 compounds, 0.4% hits; AID 624268;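 active means inhibition above a per-plate cutoff of the control wells' mean inhibition plus 3 SD, cut at about 5.5% in these data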
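Assay system: T. brucei methionyl-tRNA synthetase, purified | Medium: HEPES buffer with MgCl2, KCl, DTT, spermine, BSA, pyrophosphatase | Compound: 11.9 µM single point | Incubation: 15 min enzyme-compound preincubation, 2 h reaction, 10 min detection, 25 °C | Measured by: Kinase-Glo luciferase luminescence reporting remaining unconsumed ATP | Measure: % inhibition normalized to control-well medians | Replication: Singlicate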
MC4R ag barr – agonists of human melanocortin 4 receptor (MC4R) beta-arrestin. P32245. U2OS MC4R beta-arrestin complementation, luminescence; percent of melanotan II response, DMSO zero. activation, % at 8.9 µM. 360,000 compounds, 0.98% hits. AID 540308;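 active means activation above a per-plate cutoff, the mean activation of sample wells on that plate plus 3 SD, cut at about 8% in these data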
aDG glyco act – alpha-DG glycosylation activation. Pro5-aDG cells, alpha-DG glycosylation AlphaScreen (IIH6); 0% Pro5, 100% B10-LARGE cell signal. activation, % at 10 µM. 360,000 compounds, 0.22% hits;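 active means activation of at least 8% versus controls, or a plate z-score of at least 8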;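 further: Pro5 are CHO cells carrying HIG-tagged alpha-DG that lacks glycosylation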
TAG conf – triacylglycerol accumulation inhibition, confirmation; shares compounds with H9c2 TAG inh; H9c2 lipid accumulation, Nile Red fluorescence; cells loaded with 200 µM oleic acid; inhibition, % at 12.5 µM; 990 compounds, 71% hits; AID 651629;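 active means mean inhibition across replicates of 40% or more; inactive means mean inhibition below 40%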
Numbers stand for hits; . = inactive; / = no result given.

SMILES	MC4R antagonist	NTR1 ag	H9c2 TAG inh	TbMetRS inhib	MC4R ag barr	aDG glyco act	TAG conf
NC(=O)c1cccc(-c2coc3c(C(=O)NCc4ccccc4)cccc23)c1	.	/	.	.	.	.	/
Cc1cccc(Oc2nc(-c3ccccn3)nc3ccccc23)c1	.	.	65.7	.	.	.	45.7
CCOc1ccc2ccccc2c1C1NC(=S)N(C)C(C)=C1C(=O)OC (configuration not stated)	.	.	.	.	.	.	/
Cc1ccc(NC(=O)c2cc3ccccc3o2)cc1S(=O)(=O)N(C)C	.	/	70.4	.	.	.	.
COc1ccccc1-c1nc(-c2ccc(C(=O)O)cc2)no1	.	.	.	.	.	.	/
CSc1ccc(CNC(=O)C2(C)CCCN(C(C)C)C2)cc1 (configuration not stated)	.	/	.	.	.	.	/
Cc1cc(Nc2ccc(C)c(Cl)c2)nc(N2CCOCC2)n1	.	.	72	.	.	.	41
Cc1nc(SCC(=O)Nc2sccc2C(N)=O)c2c(C)c(C)sc2n1	.	/	.	.	.	.	/
COc1ccc(CN(C)C(=O)c2ccc(COc3ccccc3)cc2)c(OC)c1	.	.	/	.	.	.	/
COC(=O)c1ccc(CSC2=NC[C@@H]3[C@@H]4C(=O)N(C)C(=O)[C@@H]4[C@](C)(C(=O)OC)N23)cc1	.	.	.	.	.	.	/
CC(C)C[C@H]1C(=O)N2CCC[C@H]2[C@]2(O)O[C@](NC(=O)[C@@H]3C=C4c5cccc6[nH]c(Br)c(c56)CC4N(C)C3)(C(C)C)C(=O)N12 (some centres not stated)	.	.	61.9	.	.	.	91.5
CN(C)CCCN1c2ccccc2Sc2ccccc21	.	.	60	.	.	.	47
Cc1c(C(=O)NCCC2=CCCCC2)oc2ccc(S(=O)(=O)N3CCC4(CC3)OCCO4)cc12	.	.	52.2	.	.	.	.
CC(=O)Nc1ccc(Oc2nc(-c3ccccn3)nc3ccccc23)cc1	.	.	63.6	.	.	.	.
CCNC(=O)C1CCCN(C(=O)c2ccc3c(c2)OCO3)CC1 (configuration not stated)	.	/	.	.	.	.	/
CC(C)c1ccc(Nc2nc(N3CCOCC3)nc(N3CCOCC3)n2)cc1	.	/	74	.	.	.	91
COc1ccccc1-c1cccc(-c2nc(C(=O)Nc3nccs3)cc3c2[C@H](CCO)N(C(C)=O)C3)c1	/	/	/	.	/	.	/
Cn1cc(/C=N/n2cnc3scc(-c4ccc(Cl)cc4)c3c2=O)c2ccccc21	.	.	61	.	.	.	69
CC/C(=N\NC(=S)Nc1ccc(OC)cc1)c1ccc(OC(F)F)cc1	.	.	/	.	.	.	/
Cc1c(C)c2cccnc2c2ncccc12	.	.	.	.	.	.	/
COC(=O)c1ccc(CSc2ccc3nnc(-c4ccc(F)cc4)n3n2)o1	.	.	/	.	.	.	/
CC(C)CCNCC(O)CON=C1c2ccccc2-c2ccccc21 (configuration not stated)	.	.	64.2	.	.	.	41.7
Nc1c(C(=O)NCc2ccccc2)sc2nc(N3CCOCC3)c3c(c12)CCCC3	.	.	55	.	.	.	42
Nc1nnc(CC(=O)N/N=C\c2ccc(-c3cccc(Cl)c3)o2)s1	.	.	.	.	.	.	/
CNC(=O)c1ccc(-c2sc3nc(N4CCOCC4)c4c(c3c2N)CCCC4)o1	.	.	51	.	.	.	74
CCOC(=O)C1=CCC(c2ccccc2)N(S(=O)(=O)c2ccc(C)cc2)[C@H]1CC (some centres not stated)	/	/	/	.	/	.	/
O=C(Cc1ccccc1)NCC(=O)N/N=C/c1ccc([N+](=O)[O-])s1	.	.	/	.	.	.	/
Cc1ccc(-c2cc(C(F)F)n3ncc(C(=O)Nc4c(C)nn(Cc5c(Cl)cccc5Cl)c4C)c3n2)cc1	.	.	89	.	.	.	47
C[C@H](CO)N1C[C@H](C)[C@@H](CN(C)Cc2cccnc2)OCc2cnnn2CCCC1=O	.	/	.	.	.	.	/
Cc1ccc(-c2nsc(SCC(=O)NCc3ccc4c(c3)OCO4)n2)cc1	.	.	.	.	.	.	/
